Measurements reported in ChEMBL document CHEMBL5214901 (J Med Chem, 2021).
Active and inactive are the calls of the source. The calls are words filed in the database; no cut-off is given here.

Key:
Integrin alpha-V/beta-6 = Integrin alpha-V/beta-6 (Homo sapiens, UniProt P06756+P18564); experiment: Inhibition of human recombinant integrin alphavbeta6 incubated for 1 hr by ELISA assay; type: protein-complex assay
Human alphaherpesvirus 1 [1] = experiment: Antiviral activity against HSV-1 R8102 infected in HEK293T cells assessed as inhibition of viral replication using ONPG as substrate incubated for 1 hrs followed by viral infection measured after 90 mins by microplate reader analysis; type: functional, organism-based; conditions: dose <= 1000.0 µM, DDE = dose-dependent effect
Outline: (§1)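 Peptides were dissolved at 10 mM (stock) in serum-free DMEM and neutralized with Tris-HCl. 293T cells (low endogenous αvβ6/αvβ8) were pretreated with increasing peptide concentrations for 1 h at 37 °C. Cells were then infected with lacZ-reporter R8102 at MOI 5 PFU/cell for 90 min at 37 °C with peptide. After rinsing, cells were incubated 8 h without peptide. Infection was read as β-galactosidase activity with ONPG; triplicate, SD.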

Human alphaherpesvirus 1 [2] = experiment: Antiviral activity against HSV-1 K26GFP infected in J cells expressing nectin1 plus alphavbeta6 integrin at 700 uM incubated for 48 hrs followed by viral infection measured after 16 hrs by fluorescent microscopy; type: functional, organism-based; conditions: time 64.0 hrs
Outline: (§2)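 J cells were transfected with nectin1 (75 ng DNA/24 well) plus αv+β6, αv+β8, or both integrin plasmids (300 ng each). Total DNA was made up to 675 ng with Erb-2 plasmid. At 48 h, cells got 700 μM peptide for 1 h at 37 °C, then K26GFP at 1 PFU/cell for 90 min with peptide. Acid wash (pH 3), then 16 h without peptide. EGFP was read by fluorescence microscopy and flow cytometry MFI (≥10 000 events); triplicates ± SD.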

Human alphaherpesvirus 1 [3] = experiment: Antiviral activity against HSV-1 R8102 infected in HEK293T cells assessed as inhibition of viral replication at 500 to 1000 uM using ONPG as substrate incubated for 1 hrs followed by viral infection measured after 90 mins by microplate reader analysis relative to control; type: functional; design: scale not given: the % may be the effect or the level left; conditions: dose 500-1000 µM; outline: as §1
Human alphaherpesvirus 1 [4] = experiment: Antiviral activity against HSV-1 K26GFP infected in J cells expressing nectin1 plus alphavbeta6/alphavbeta8 integrin at 700 uM incubated for 48 hrs followed by viral infection measured after 16 hrs by fluorescent microscopy; type: functional, organism-based; conditions: time 64.0 hrs; outline: as §2
Human alphaherpesvirus 1 [5] = experiment: Antiviral activity against HSV-1 K26GFP infected in J cells expressing nectin1 plus alphavbeta8 integrin at 700 uM incubated for 48 hrs followed by viral infection measured after 16 hrs by fluorescent microscopy; type: functional, organism-based; conditions: time 64.0 hrs; outline: as §2
Human alphaherpesvirus 1 [6] = experiment: Antiviral activity against HSV-1 K26GFP infected in J cells expressing nectin1 plus alphavbeta6/alphavbeta8 integrin assessed as alphavbeta6/alphavbeta8 receptor internalization at 700 uM incubated for 1 hrs followed by viral infection by flow cytometry assay; type: functional, organism-based
Outline: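 Transfected J cells expressed nectin1 plus both αvβ6 and αvβ8 (48 h post-transfection) and were treated with 700 μM peptide for 1 h at 37 °C. Surface β6 and β8 were stained for 1 h at 4 °C with APC-conjugated mAbs outside the RGD-binding site. Nectin1 was stained with R1.302 plus APC secondary. Read-out was flow cytometry APC MFI of gated cells, ≥10 000 events; triplicates ± SD.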

Human alphaherpesvirus 1 [7] = experiment: Inhibition of HSV-1 soluble gH binding to alphavbeta6/alphavbeta8 integrin expressed in […] J cells at 700 uM incubated for 1 hr by flow cytometry assay; type: cell-based
Outline: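 J cells were transfected with nectin1 plus αvβ6 and αvβ8 and, 48 h later, exposed to 700 μM peptide for 1 h at 37 °C. They were then incubated for 1 h at 4 °C with 2 μM One-STrEP-tagged soluble gH in DMEM/5% FBS/30 mM HEPES. Soluble gB served as the control protein. Binding was detected with PE-Strep-Tactin (1 h, 4 °C) as flow cytometry MFI (≥10 000 events); triplicates ± SD.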

Sequence of Integrin alpha-V/beta-6 (P06756 31-889 limits assumed): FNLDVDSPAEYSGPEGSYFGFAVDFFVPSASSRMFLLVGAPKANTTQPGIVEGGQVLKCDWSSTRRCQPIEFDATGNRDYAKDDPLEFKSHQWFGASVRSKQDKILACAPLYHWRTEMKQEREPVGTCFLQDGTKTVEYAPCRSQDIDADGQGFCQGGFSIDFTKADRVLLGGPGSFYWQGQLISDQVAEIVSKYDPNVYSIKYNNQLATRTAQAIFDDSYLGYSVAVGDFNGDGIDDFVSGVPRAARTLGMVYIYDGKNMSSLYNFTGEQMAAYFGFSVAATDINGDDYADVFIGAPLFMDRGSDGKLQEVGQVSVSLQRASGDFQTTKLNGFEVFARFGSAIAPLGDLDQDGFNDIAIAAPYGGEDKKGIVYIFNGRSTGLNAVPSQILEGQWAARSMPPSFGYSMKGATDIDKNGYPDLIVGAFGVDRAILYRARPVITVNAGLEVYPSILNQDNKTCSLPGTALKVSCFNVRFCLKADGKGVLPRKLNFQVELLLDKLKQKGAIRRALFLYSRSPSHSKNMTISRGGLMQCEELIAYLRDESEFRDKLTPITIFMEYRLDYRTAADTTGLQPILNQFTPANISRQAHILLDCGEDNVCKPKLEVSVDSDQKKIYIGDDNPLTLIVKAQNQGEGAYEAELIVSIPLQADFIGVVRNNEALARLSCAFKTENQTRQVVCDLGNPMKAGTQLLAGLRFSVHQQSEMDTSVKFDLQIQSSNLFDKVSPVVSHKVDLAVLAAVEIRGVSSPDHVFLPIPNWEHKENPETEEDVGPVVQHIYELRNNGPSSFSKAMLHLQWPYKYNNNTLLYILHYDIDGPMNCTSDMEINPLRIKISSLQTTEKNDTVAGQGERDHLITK
Sequence of Integrin alpha-V/beta-6 (P06756 891-1048 limits assumed): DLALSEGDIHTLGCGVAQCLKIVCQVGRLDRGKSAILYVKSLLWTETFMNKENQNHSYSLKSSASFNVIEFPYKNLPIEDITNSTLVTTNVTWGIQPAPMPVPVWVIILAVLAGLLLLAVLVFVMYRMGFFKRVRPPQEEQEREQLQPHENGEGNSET
Sequence of Integrin alpha-V/beta-6 (P18564 22-788 limits assumed): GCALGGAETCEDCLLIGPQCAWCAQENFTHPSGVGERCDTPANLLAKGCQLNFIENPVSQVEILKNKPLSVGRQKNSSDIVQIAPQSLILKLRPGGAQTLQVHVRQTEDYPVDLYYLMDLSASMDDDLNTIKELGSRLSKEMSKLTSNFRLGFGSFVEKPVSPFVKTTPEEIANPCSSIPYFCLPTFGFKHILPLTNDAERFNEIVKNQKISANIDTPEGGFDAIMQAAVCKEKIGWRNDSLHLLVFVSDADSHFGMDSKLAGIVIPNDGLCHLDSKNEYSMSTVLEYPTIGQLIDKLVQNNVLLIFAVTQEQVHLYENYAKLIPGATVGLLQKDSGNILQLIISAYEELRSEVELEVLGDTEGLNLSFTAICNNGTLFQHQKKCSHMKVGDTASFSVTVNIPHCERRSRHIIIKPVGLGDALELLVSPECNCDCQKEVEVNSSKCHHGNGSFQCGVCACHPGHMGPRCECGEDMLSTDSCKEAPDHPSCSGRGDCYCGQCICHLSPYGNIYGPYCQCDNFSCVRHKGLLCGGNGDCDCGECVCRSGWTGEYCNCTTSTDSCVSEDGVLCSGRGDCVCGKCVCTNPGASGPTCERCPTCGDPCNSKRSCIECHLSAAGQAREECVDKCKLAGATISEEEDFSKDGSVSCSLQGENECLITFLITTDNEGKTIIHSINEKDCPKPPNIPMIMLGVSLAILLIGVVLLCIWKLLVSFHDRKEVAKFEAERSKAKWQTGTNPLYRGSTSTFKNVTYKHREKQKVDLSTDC

IC50 (Integrin alpha-V/beta-6)	Compound	Activity (Human alphaherpesvirus 1 [1])	Activity (Human alphaherpesvirus 1 [2])	further results
38 nM	CC(C)C[C@H](NC(=O)[C@H](CO)NC(=O)[C@H](CC(=O)O)NC(=O)[C@H](CC(C)C)NC(=O)[C@H](CC(=O)O)NC(=O)[C@@H](NC(=O)[C@@H](N)CCCNC(=N)N)[C@@H](C)O)C(=O)N[C@@H](CCCNC(=N)N)C(=O)N[C@H](C(=O)O)[C@@H](C)O	–	–	–
–	N=C(N)NCCC[C@@H]1NC(=O)CC[C@@H](C(N)=O)NC(=O)[C@H](C2CCCCC2)NC(=O)[C@H](CC(=O)O)NC(=O)CNC1=O	Dde	Active	–
–	CN1C(=O)[C@H](C2CCCCC2)NC(=O)[C@H](CC(=O)O)NC(=O)CNC(=O)[C@H](CCCNC(=N)N)NC(=O)CC[C@H]1C(N)=O	Dde	Active	Activity (Human alphaherpesvirus 1 [3]): 70%; Activity (Human alphaherpesvirus 1 [4]): Active; Activity (Human alphaherpesvirus 1 [5]): Active; Activity (Human alphaherpesvirus 1 [6]): Active; inhibition (Human alphaherpesvirus 1 [7]): Active
> 5000 nM	CN1C(=O)CNC(=O)[C@H](CCCNC(=N)N)NC(=O)CC[C@@H](C(N)=O)NC(=O)[C@H](C2CCCCC2)NC(=O)[C@@H]1CC(=O)O	–	–	–
